N-glyco inh: increase of ERlucT glycosylation luciferase signal, primary screen, N-linked glycosylation inhibitor project, D54 ERlucT cells, luminescence, set 2. reporter increase, % at 12.5 µM. D54 ERlucT glycosylation luciferase reporter, 24 h; percent of 100 nM tunicamycin response. hit rate 0.23% among 360,000;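 active = mean luciferase reporter signal, scaled so untreated is 0 and the glycosylation-blocking control 100, at or above a set limit in every replicate; inconclusive = mean reaches the limit but not every replicate does; inactive = mean below the limit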;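 note: luciferase carries N-glycosylation sites so blocking glycosylation raises the light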
PAX8 inh HTS: inhibitors of PAX8-driven TPO luciferase reporter, primary screen, RMG-I cells, single concentration; SteadyGlo, 24 h; inhibition, % at 12.6 µM; hit rate 1.2% among 360,000;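 active = mean replicate inhibition at least 60% with every replicate also reaching 60%; inconclusive = only one of the two criteria is met; inactive = mean below 60% and not all replicates reaching 60%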;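 note: luciferase light reporting Pax8 driven TPO promoter activity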
Env fusion inh: inhibitors of HIV-1 Env-driven cell-cell fusion, primary screen, HeLa-JRFL effector, CEM21 target cells, luciferase; inhibition, % at 12.3 µM; hit rate 1.1% among 360,000;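 active = mean replicate inhibition score of at least 50 and every replicate individually at or above 50; inconclusive = only one of the two criteria met; inactive = mean below 50 and not all replicates reaching 50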
FN deposit inh: inhibitors of fibronectin matrix deposition, primary screen, AH1F cells, Alexa488-fibronectin fluorescence, plate reader; AH1F fibroblasts, overnight; inhibition, % at 12.6 µM; hit rate 0.086% among 350,000; AID 743247, 2014;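 active = mean inhibition across replicates of 30% or more, regardless of how many single replicates reach that level; inconclusive = mean under 30% yet at least half of replicates reach 30%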
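Assay system: AH1F fibroblasts / Quantity: 10000 cells per well / Medium: DMEM plus 2% serum, read in PBS / Reagent: labelled fibronectin 24 nM / Dosing: single dose, pinned / Times: 1 h cell attachment, overnight exposure to compound and label / Signal: fluorescence, ex 485 nm, em 525 nm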
EWS-Fli inh: EWS/Fli-driven NR0B1 reporter inhibitors, primary screen, A673 cells, NR0B1 luciferase, luminescence, MLPCN library; viability-normalised; inhibition, % at 12.6 µM; hit rate 0.67% among 350,000; AID 651661, 2012;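 active = mean inhibition of at least 50% after viability correction, with every replicate also passing that limit; inconclusive = mean reaches 50% but only one of two replicates passes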;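 note: firefly luciferase signal divided by Alamar Blue viability fluorescence both relative to DMSO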
AF4-AF9 inh: inhibitors of AF4 peptide binding to AF9, primary screen, biochemical, AlphaScreen, biotin-AF4 peptide, FLAG-AF9, single point | inhibition, % at 10 µM | Protein AF-9 (Homo sapiens), P42568 | AID 651704, 2012 | hit rate 0.47% among 350,000;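 active = every replicate reaching a set inhibition limit, whatever the replicate mean, cut at about 25% in these data; inconclusive = mean inhibition reaches that limit but some replicates miss it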
Target sequence (P42568 whole entry, looked up): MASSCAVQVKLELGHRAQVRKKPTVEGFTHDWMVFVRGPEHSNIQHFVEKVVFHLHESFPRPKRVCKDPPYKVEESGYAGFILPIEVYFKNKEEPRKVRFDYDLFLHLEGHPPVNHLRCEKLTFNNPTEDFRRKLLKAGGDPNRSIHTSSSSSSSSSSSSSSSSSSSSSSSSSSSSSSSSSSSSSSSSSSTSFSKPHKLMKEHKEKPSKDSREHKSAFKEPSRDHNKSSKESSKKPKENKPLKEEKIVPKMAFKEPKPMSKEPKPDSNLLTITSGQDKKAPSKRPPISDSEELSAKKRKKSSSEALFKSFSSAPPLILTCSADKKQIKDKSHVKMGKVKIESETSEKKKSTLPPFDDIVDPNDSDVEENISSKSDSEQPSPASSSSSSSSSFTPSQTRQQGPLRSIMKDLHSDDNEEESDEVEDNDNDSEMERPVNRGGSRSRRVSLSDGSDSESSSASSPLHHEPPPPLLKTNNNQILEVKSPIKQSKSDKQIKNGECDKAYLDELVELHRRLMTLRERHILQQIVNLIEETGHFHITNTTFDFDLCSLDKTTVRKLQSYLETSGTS
Hits are given with their value; i = inactive; ? = inconclusive; nt = no result given; ! = not confirmed by another sample; [ ] = remark or other dose. Rows were chosen to be rich in hits. Some 2.5% of all compounds tested hit in one or more screens of this group.

SMILES	N-glyco inh	PAX8 inh HTS	Env fusion inh	FN deposit inh	EWS-Fli inh	AF4-AF9 inh
COc1ccc(C(=O)NNC(=O)Cc2nc3ccccc3n2C)cc1	i	67.7	i	i	i	i
COc1ccc(-c2ccc3c(c2)[C@@H]2[C@@H](CCN2C(=O)C2CCCC2)[C@H](CO)N3C)cc1	nt	76	i	i	i	35
C[C@H]1CN([C@@H](C)CO)C(=O)Cc2cc(NS(=O)(=O)c3ccccc3)ccc2O[C@H]1CN(C)Cc1ccc(-c2ccccc2)cc1	nt	i	i	nt	i	i
CC(O)C(NS(=O)(=O)c1ccc(Cl)cc1)C(=O)OCC(=O)c1ccc2c(c1)NC(=O)CO2 (stereo not given)	i	i	i	i	i	i
CCS(=O)(=O)N1Cc2ccccc2CC1C(=O)Nc1nc(C)cs1 (stereo not given)	i	i	i	i	i	i
CNC[C@@H]1Oc2ccc(NC(=O)NC(C)C)cc2CC(=O)N([C@H](C)CO)C[C@@H]1C	nt	i	nt	nt	i	i
O=C(c1cccnc1)N1CC(=O)N2[C@H](C1)[C@H](c1ccc(-c3cccnc3)cc1)[C@@H]2CO	nt	i	nt	nt	i	32
Cc1[nH][nH]c(=O)c1C(c1c(C)[nH][nH]c1=O)c1cn(Cc2ccc(F)cc2)c2ccccc12	i	nt	nt	nt	nt	nt
CCC(=O)Nc1ccc2c(c1)OC[C@H](C)N(CCc1ccccc1)C[C@H](C)[C@@H](OC)CN(C)C2=O	nt	nt	nt	i	i	i
CO[C@H]1CN(C)C(=O)c2cc(NC(=O)Nc3ccc(Cl)c(Cl)c3)ccc2OC[C@@H](C)NC[C@@H]1C	nt	i	i	32.1!	i	nt
COc1ccc(C(=O)N/N=C(\c2ccccc2)c2ccccn2)cc1	i	i	i	i	i	i
O=C(N/N=C/c1ccc(Cl)cc1)c1cc(-c2cccnc2)nc2ccccc12	i	i	i	i	52	i
Cc1cc(OCC(=O)Nc2ccncc2)cc(C)c1Br	i	i	46	i	nt	nt
COCCCNC(=O)C[C@H]1C[C@H](C(=O)N2CCCCC2)[C@@]2(CCc3ccccc3)c3[nH]c4cc(-c5ccco5)ccc4c3CCN2C1=O	i	i	i	i	i	i
O=C(Nc1ccc(N2CCN(C(=O)c3ccc(Cl)cc3)CC2)cc1)c1ccc([N+](=O)[O-])o1	i	i	i	i	67	i
N#Cc1cccc(-c2ccc(C3[C@@H]4CN(C(=O)C5CCOCC5)C[C@H]3N4)cc2)c1 (stereo not given in full)	nt	i	nt	i	i	i
Cc1cc(C(=O)N/N=C/c2ccc([N+](=O)[O-])cc2)c2ccccc2n1	i	i	i	i	51	i
CO[C@@H]1CN(C)C(=O)c2ccc(NC(=O)c3ccc(-c4ccccc4)cc3)cc2OC[C@@H](C)NC[C@@H]1C	nt	i	nt	i	i	i
Cc1ccc(S(=O)(=O)N(C)C[C@H]2Oc3ccc(NS(=O)(=O)c4ccc(F)cc4)cc3CC(=O)N([C@H](C)CO)C[C@H]2C)cc1	nt	104	i	nt	i	i
Cc1ccc2oc(C(=O)N(Cc3ccc(N(C)C)cc3)CC3CCCO3)c(C)c2c1 (stereo not given)	i	i	i	i	nt	28
CCCCCCN(C(=O)CCCN1C(=O)NC(c2ccc(-c3ccccc3)cc2)C(C(=O)OCc2ccccc2)=C1C)C(C)C(=O)NCCCC (stereo not given)	i	99	i	i	i	i
CN(C)CCCN1c2ccc3ccccc3c2Sc2cccc(Cl)c21	i	i	i	i	i	33
O=C(C[C@H]1CC[C@H]2[C@@H](COC[C@@H](O)CN2S(=O)(=O)c2ccccc2F)O1)NCc1ccccc1F	nt	i	i	i	i	i
CC(=O)N(C)C[C@H]1Oc2ccc(N(C)C)cc2CC(=O)N(C)C[C@H]1C	nt	nt	nt	i	nt	nt
COc1ccc(S(=O)(=O)N(C)C[C@H]2Oc3ccc(NS(=O)(=O)c4ccc(Cl)cc4)cc3CC(=O)N([C@@H](C)CO)C[C@H]2C)cc1	nt	i	i	i	i	nt
Cc1ccccc1C(=O)N[C@H](C(=O)N1CCC[C@H]1C(=O)NCc1ccccc1)c1ccccc1	nt	i	55.9	i	i	nt
Cc1ccc(S(=O)(=O)N(C)C[C@@H]2OCCCC[C@H](C)Oc3ccc(NS(=O)(=O)c4ccccc4)cc3C(=O)N([C@H](C)CO)C[C@H]2C)cc1	nt	72	i	i	i	i
COC(=O)C1=C(C)N(CC2CC2)C(=O)N[C@H]1c1ccc(Br)cc1	nt	i	77.5	i	i	i
COc1ccc(C2=Nn3c(nnc3-c3ccncc3)SC2)cc1	i	nt	96.2	i	nt	nt
Cc1ccc(S(=O)(=O)Nc2ccc3c(c2)CC(=O)N([C@H](C)CO)C[C@H](C)[C@H](CN(C)S(=O)(=O)c2ccc(F)cc2)O3)cc1	nt	79	110[16.7 µM]	nt	i	nt
